Assays:
Leishmania chagasi [1] = experiment: Antileishmanial activity against Leishmania chagasi MHOM/BR/74/PP75 promastigotes after 72 hrs by haemocytometry; type: functional, organism-based; conditions: MHOM/BR/74/PP75, 72 h
Method in brief: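 Late-phase L. chagasi promastigotes, grown at 28 °C in RPMI 1640 with hemin, HEPES and 10% hiSBF, exposed to threefold serial dilutions (0.3–100 μM) for 72 h at 28 °C; untreated controls. Growth inhibition from haemocytometer counts; IC50/IC90 by sigmoidal regression; triplicates, repeated twice.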

Leishmania chagasi [2] = experiment: Antileishmanial activity against Leishmania chagasi MHOM/BR/74/PP75 amastigotes infected in human THP1 cells after 5 days by Giemsa staining; type: functional, organism-based; conditions: MHOM/BR/74/PP75, THP-1, 120 h
Method in brief: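 THP-1 cells (RPMI, 5% hiSBF, 37 °C, 5% CO2) transformed, then infected 24 h with late-phase L. chagasi promastigotes at parasite:cell 10:1. Treated with compound dilutions (top 100 μM) 5 days at 37 °C, 5% CO2, medium changed once after 3 days. Infected cells counted per 300 cells on methanol-fixed Giemsa slides; IC50/IC90 by sigmoidal regression; triplicates, repeated twice.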

[3] = Selectivity index, CC50 for african green monkey Vero cells to IC50 for Trypanosoma cruzi 320I01 epimastigote; type: functional
Method in brief: (§1)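 Selectivity index computed as CC50 in Vero cells divided by IC50 against the T. cruzi stage named in the line.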

[4] = Cytotoxicity against african green monkey Vero cells after 72 hrs by MTT assay; type: cell-based; conditions: chlorocebus sabaeus
Method in brief: (§2)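 Vero or transformed THP-1 cells incubated with compound (0.3–300 μM) 72 h at 37 °C, 5% CO2; untreated controls. MTT read-out, formazan OD at 580 nm; % cytotoxicity = 100 × (OD control − OD treated)/OD control. CC50/CC90 by sigmoidal regression; triplicates, repeated twice. DMSO stocks 100× concentrated, diluted in medium.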

[5] = Cytotoxicity against human THP1 cells after 72 hrs by MTT assay; type: cell-based; conditions: THP-1 cells; method in brief: as §2
[6] = Selectivity index, CC50 for african green monkey Vero cells to IC50 for Trypanosoma cruzi 320I01 amastigotes; type: functional; method in brief: as §1
[7] = Selectivity index, CC50 for human THP1 cells to IC50 for Leishmania chagasi MHOM/BR/74/PP75 promastigotes; type: functional, THP-1
Method in brief: (§3)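 Selectivity index computed as CC50 in THP-1 cells divided by IC50 against the L. chagasi stage named in the line.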

Trypanosoma cruzi [8] = experiment: Antitrypanosomal activity against Trypanosoma cruzi 320I01 amastigotes infected in african green monkey Vero cells after 5 days by Giemsa staining; type: functional, organism-based; conditions: 320I01, Vero, 120 h
Method in brief: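 Vero cells (RPMI, 5% hiSBF, 37 °C, 5% CO2) infected 24 h with tissue-derived T. cruzi trypomastigotes at parasite:cell 10:1. Compound dilutions (top 100 μM) applied 5 days at 37 °C, 5% CO2, medium changed once at day 3. Infected cells scored per 300 cells on methanol-fixed Giemsa preparations; IC50/IC90 by sigmoidal regression; triplicates, two experiments.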

[9] = Selectivity index, CC50 for human THP1 cells to IC50 for Leishmania chagasi MHOM/BR/74/PP75 amastigotes; type: functional, THP-1; method in brief: as §3
Trypanosoma cruzi [10] = experiment: Antitrypanosomal activity against Trypanosoma cruzi 320I01 epimastigotes after 72 hrs by haemocytometry; type: functional, organism-based; conditions: 320I01, 72 h
Method in brief: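 Late-phase T. cruzi epimastigotes cultured in LIT medium with hiFCS at 28 °C; threefold serial dilutions (0.3–100 μM) for 72 h at 28 °C, untreated controls. Parasites counted in a haemocytometer; IC50/IC90 by sigmoidal regression; each concentration in triplicate, two experiments.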

Row | SMILES | IC50 (Leishmania chagasi [1]) [µM] | IC90 (Leishmania chagasi [1]) [µM] | IC50 (Leishmania chagasi [2]) [µM] | IC90 (Leishmania chagasi [2]) [µM] | Selectivity Index [3] | CC50 at 72 h [4] [µM] | CC90 at 72 h [4] [µM] | CC50 at 72 h [5] [µM] | CC90 at 72 h [5] [µM] | Selectivity Index [6] | Selectivity Index [7] | IC50 (Trypanosoma cruzi [8]) [µM] | IC90 (Trypanosoma cruzi [8]) [µM] | Selectivity Index [9] | IC50 (Trypanosoma cruzi [10]) [µM] | IC90 (Trypanosoma cruzi [10]) [µM]
1 | O[C@@H]1Cc2cc(Cl)ccc2N[C@H](c2c(F)cccc2Cl)C1 (relative stereo) | 39.8 | 78.5 | 73.2 | > 100 | 6.36 | 92 | 182 | 110 | 214 | >2 | 2.76 | > 34.1 | > 34.1 | >1 | 14.5 | 34.8
2 | O[C@@H]1Cc2ccccc2N[C@H](c2c(Cl)cccc2Cl)C1 (relative stereo) | > 100 | > 100 | > 100 | > 100 | >6 | > 300 | > 300 | > 300 | > 300 | >4 | >3 | 69.9 | > 100 | >3 | 48.9 | > 100
3 | O[C@@H]1Cc2ccccc2N[C@H](c2c(F)cccc2Cl)C1 (relative stereo) | > 100 | > 100 | > 100 | > 100 | >3 | > 300 | > 300 | > 300 | > 300 | >3 | >3 | > 100 | > 100 | >3 | > 100 | > 100
4 | O[C@@H]1Cc2cc(Cl)ccc2N[C@H](c2c(Cl)cccc2Cl)C1 (relative stereo) | 14.7 | 30.3 | > 32.5 | > 32.5 | 3.36 | 49.9 | 176 | 59.6 | > 293 | >1 | 4.06 | > 32.5 | > 32.5 | >1 | 14.8 | 53
5 | Cc1ccc([C@@H]2C[C@H](O)Cc3cc(C)ccc3N2)cc1 (relative stereo) | > 100 | > 100 | > 100 | > 100 | >49 | > 300 | > 300 | 172 | > 300 | >6 | >1 | 50.5 | > 100 | >1 | 6.1 | 35.3
6 | O[C@@H]1Cc2cc(Cl)ccc2N[C@H](c2ccc(Cl)cc2)C1 (relative stereo) | 14.1 | 41 | > 100 | > 100 | 4.65 | 76.6 | > 300 | 49.2 | > 300 | >0.8 | 3.49 | > 100 | > 100 | >0.49 | 16.4 | 29.7
7 | Cc1ccc2c(c1)C[C@@H](O)C[C@@H](c1ccccc1Cl)N2 (relative stereo) | 41.3 | 49.4 | > 100 | > 100 | 3.67 | 82.4 | > 300 | 85.2 | > 300 | 1.8 | 2.06 | 45.8 | 73.6 | >0.85 | 22.4 | 67.2
8 | O[C@@H]1Cc2cc(Cl)ccc2N[C@H](c2ccccc2Cl)C1 (relative stereo) | 50.2 | > 100 | > 100 | > 100 | 6.91 | 106 | > 300 | 75.5 | > 300 | >1 | 1.5 | > 100 | > 36.1 | >0.75 | 15.3 | 35.7
9 | O[C@@H]1Cc2cc(Cl)ccc2N[C@H](c2ccccc2F)C1 (relative stereo) | 54.5 | > 100 | > 100 | > 100 | 10.53 | 182 | > 300 | 110 | 273 | >4 | 2.02 | > 38.1 | > 38.1 | >1 | 17.3 | 79.9
10 | O[C@@H]1Cc2cc(Cl)ccc2N[C@H](c2ccc(Br)cc2)C1 (relative stereo) | 9.54 | 11.7 | > 94.9 | > 94.9 | 2.12 | 57.7 | 164 | 153 | 280 | >0.6 | 16.05 | > 94.9 | > 94.9 | >1.61 | 27.2 | 54.4
11 | O[C@@H]1Cc2cc(F)ccc2N[C@H](c2ccc(Cl)cc2)C1 (relative stereo) | 17.1 | 77.7 | > 100 | > 100 | 4.21 | 194 | > 300 | 100 | > 300 | >1.9 | 5.86 | > 100 | > 100 | >1 | 45.9 | > 100
12 | O[C@@H]1Cc2ccccc2N[C@H](c2ccccc2Cl)C1 (relative stereo) | 84.4 | > 100 | > 100 | > 100 | >6 | > 300 | > 300 | > 300 | > 300 | >3 | >3 | > 100 | > 100 | >3 | 49.7 | > 100
13 | O[C@@H]1Cc2ccccc2N[C@H](c2ccccc2F)C1 (relative stereo) | > 100 | > 100 | > 100 | > 100 | >4 | > 300 | > 300 | > 300 | > 300 | >3 | >3 | > 100 | > 100 | >3 | 63 | > 100
14 | C[C@@H]1[C@H](O)[C@@H](C)/C=C/C=C/C=C/C=C/C=C/C=C/C=C/[C@H](O[C@@H]2O[C@H](C)[C@@H](O)[C@H](N)[C@@H]2O)C[C@@H]2O[C@](O)(C[C@@H](O)C[C@@H](O)[C@H](O)CC[C@@H](O)C[C@@H](O)CC(=O)O[C@H]1C)C[C@H](O)[C@H]2C(=O)O [AMPHOTERICIN B] | 0.02 | 0.02 | 0.08 | 0.14 | – | – | – | 8.79 | 34.9 | – | 439.5 | – | – | 109.87 | – | –
15 | CC1CS(=O)(=O)CCN1/N=C/c1ccc([N+](=O)[O-])o1 (centres undefined) [NIFURTIMOX] | – | – | – | – | 26.36 | 61.4 | > 300 | – | – | 26.7 | – | 2.3 | 9.06 | – | 2.33 | 23.4

Source: ChEMBL document CHEMBL1177650, “Synthesis, structural elucidation and in vitro antiparasitic activity against Trypanosoma cruzi and Leishmania chagasi parasites of novel tetrahydro-1-benzazepine derivatives” (Bioorg Med Chem, 2010)
